Results taken from ChEMBL document CHEMBL1122443, “Synthesis and antitumor evaluation of selected 5,6-disubstituted 1(2)H-indazole-4,7-diones” (1983).
Active and inactive are the calls of the source. The rule behind the calls is not given here.

Legend:
Mus musculus [1] = experiment: Antitumor activity in CF1 mice bearing Ehrlich ascites carcinoma measured as percentage inhibition at 1 mg/kg; IA means inactive; assay type: functional, organism-based; design: dose 1 mg/kg
Procedure, shortened: (§1)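 Ehrlich ascites model in male CF1 mice (22–25 g): 2 × 10⁶ cells ip on day 0, ip dosing days 1–8, kill on day 9. Percent inhibition = 100 − [(treated volume × treated ascrit)/(control volume × control ascrit)]. Greater than 80% was taken as significant. Vehicle was 0.05% Tween 80, alone or with 5% absolute EtOH. 6-Mercaptopurine was the positive control.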

Mus musculus [2] = experiment: Antitumor activity in 6 CF1 mice bearing Ehrlich ascites carcinoma measured as survivors on day 9 at 8 mg/kg; 6/6; assay type: functional
Mus musculus [3] = experiment: Antitumor activity in CF1 mice bearing Ehrlich ascites carcinoma measured as ascites volume at 8 mg/kg; assay type: functional
Procedure, shortened: (§2)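 Male CF1 mice (22–25 g) received 2 × 10⁶ Ehrlich carcinoma cells ip on day 0. Dosing was ip daily on days 1–8, with sacrifice on day 9. Ascites fluid volume per mouse and ascrit (packed cell volume) were measured for each group. Vehicle was 0.05% Tween 80, or 5% absolute EtOH in 0.05% Tween 80, used for both compound and control. 6-Mercaptopurine was the positive control.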

Mus musculus [4] = experiment: Antitumor activity in CF1 mice bearing Ehrlich ascites carcinoma measured as percentage inhibition at 8 mg/kg; IA means inactive; assay type: functional, organism-based; design: dose 8 mg/kg; procedure, shortened: as §1
Mus musculus [5] = experiment: Antitumor activity in CF1 mice bearing Ehrlich ascites carcinoma measured as percentage inhibition at 5 mg/kg; IA means inactive; assay type: functional, organism-based; design: dose 5 mg/kg; procedure, shortened: as §1
Mus musculus [6] = experiment: Antitumor activity in CF1 mice bearing Ehrlich ascites carcinoma measured as percent ascrit packed cell volume at 1 mg/kg; assay type: functional
Procedure, shortened: (§3)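 CF1 male mice (22–25 g) were inoculated ip with 2 × 10⁶ Ehrlich cells on day 0 and treated ip on days 1–8 in 0.05% Tween 80 or 5% EtOH/0.05% Tween 80 vehicle. On day 9 the mice were sacrificed, and the ascrit (packed cell volume) of the ascites fluid was determined.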

Mus musculus [7] = experiment: Antitumor activity in CF1 mice bearing Ehrlich ascites carcinoma measured as ascites volume at 5 mg/kg; assay type: functional; procedure, shortened: as §2
Mus musculus [8] = experiment: Antitumor activity in 6 CF1 mice bearing Ehrlich ascites carcinoma measured as survivors on day 9 at 1 mg/kg; 6/6; assay type: functional
Mus musculus [9] = experiment: Antitumor activity in CF1 mice bearing Ehrlich ascites carcinoma measured as percent ascrit packed cell volume at 8 mg/kg; assay type: functional; procedure, shortened: as §2
Mus musculus [10] = experiment: Antitumor activity in CF1 mice bearing Ehrlich ascites carcinoma measured as ascites volume at 1 mg/kg; assay type: functional
Procedure, shortened: (§4)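 Ehrlich ascites cells (2 × 10⁶) were implanted ip in male CF1 mice (22–25 g) on day 0. Dosing was ip on days 1–8 in 0.05% Tween 80 or 5% EtOH/0.05% Tween 80, with vehicle controls. Mice were killed on day 9, and ascites fluid volume per mouse was measured.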

Mus musculus [11] = experiment: Antitumor activity in CF1 mice bearing Ehrlich ascites carcinoma measured as percent ascrit packed cell volume at 5 mg/kg; assay type: functional; procedure, shortened: as §2
Mus musculus [12] = experiment: Antitumor activity in 6 CF1 mice bearing Ehrlich ascites carcinoma measured as survivors on day 9 at 5 mg/kg; 5/6; assay type: functional
Mus musculus [13] = experiment: Antitumor activity in CF1 mice bearing Ehrlich ascites carcinoma measured as percentage inhibition at 5 mg/kg; assay type: functional; procedure, shortened: as §1
Mus musculus [14] = experiment: Antitumor activity in CF1 mice bearing Ehrlich ascites carcinoma measured as survivors on day 9 at 1 mg/kg; 6/6; assay type: functional
Mus musculus [15] = experiment: Average days survived for treated / average days survived for control at 5 (mg/kg); 8.8/9.2; assay type: functional
Mus musculus [16] = experiment: Antitumor activity in CF1 mice bearing Ehrlich ascites carcinoma measured as survivors on day 9 at 5 mg/kg; 6/6; assay type: functional
Mus musculus [17] = experiment: Anti tumor activity in mice bearing lymphocytic leukemia P-388 at 10 mg/kg; assay type: functional
Procedure, shortened: (§5)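 Male BDF1 mice (20–23 g) were inoculated ip with 1 × 10⁶ P-388 leukemia cells on day 0. Compound was given ip once daily on days 1–14 in 0.05% Tween 80 vehicle, with a vehicle control group and 5-fluorouracil as positive control. Activity was scored as % T/C, average days survived treated/control, with >125% taken as significant.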

Mus musculus [18] = experiment: Antitumor activity in CF1 mice bearing Ehrlich ascites carcinoma measured as survivors on day 9 at 10 mg/kg; 5/6; assay type: functional
Mus musculus [19] = experiment: Anti tumor activity in mice bearing lymphocytic leukemia P-388 at 20 mg/kg; assay type: functional
Procedure, shortened: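 Male BDF1 mice (20–23 g) inoculated ip with 1 × 10⁶ P-388 lymphocytic leukemia cells on day 0. Test agents were given ip once daily on days 1–14, with 0.05% Tween 80 as vehicle for treated and control groups. Read-out is %T/C, the mean days survived by treated over control. Values above 125% were counted as significant. 5-Fluorouracil was the positive control.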

Mus musculus [20] = experiment: Average days survived for treated / average days survived for control at 20 (mg/kg); 4.8/9.2; assay type: functional
Mus musculus [21] = experiment: Antitumor activity in CF1 mice bearing Ehrlich ascites carcinoma measured as percent ascrit packed cell volume at 10 mg/kg; assay type: functional; procedure, shortened: as §3
Mus musculus [22] = experiment: Antitumor activity in CF1 mice bearing Ehrlich ascites carcinoma measured as percentage inhibition at 10 mg/kg; IA= inactive; assay type: functional, organism-based; design: dose 10 mg/kg
Procedure, shortened: (§6)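 In the Ehrlich ascites model, male CF1 mice (22–25 g) received 2 × 10⁶ cells ip on day 0 and compound ip on days 1–8, with a vehicle of 0.05% Tween 80 ± 5% EtOH. Ascites volume and ascrit were taken on day 9. % inhibition = 100 − [(vol × ascrit, treated)/(vol × ascrit, control)], with >80% taken as significant.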

Mus musculus [23] = experiment: Average days survived for treated / average days survived for control at 1 (mg/kg); 9.6/9.2; assay type: functional
Mus musculus [24] = experiment: Antitumor activity in CF1 mice bearing Ehrlich ascites carcinoma measured as ascites volume at 10 mg/kg; assay type: functional; procedure, shortened: as §4
Mus musculus [25] = experiment: Antitumor activity in CF1 mice bearing Ehrlich ascites carcinoma measured as percentage inhibition at 1 mg/kg; IA= inactive; assay type: functional, organism-based; design: dose 1 mg/kg; procedure, shortened: as §6
Mus musculus [26] = experiment: Anti tumor activity in mice bearing lymphocytic leukemia P-388 at 5 mg/kg; assay type: functional; procedure, shortened: as §5
Mus musculus [27] = experiment: Anti tumor activity in mice bearing lymphocytic leukemia P-388 at 1 mg/kg; assay type: functional; procedure, shortened: as §5
Mus musculus [28] = experiment: Average days survived for treated / average days survived for control at 30 (mg/kg); 3.0/9.2; assay type: functional
Mus musculus [29] = experiment: Average days survived for treated / average days survived for control at 10 (mg/kg); 6.4/9.2; assay type: functional
Mus musculus [30] = experiment: Anti tumor activity in mice bearing lymphocytic leukemia P-388 at 30 mg/kg; assay type: functional; procedure, shortened: as §5
Mus musculus [31] = experiment: Antitumor activity in CF1 mice bearing Ehrlich ascites carcinoma measured as ascites volume at 3 mg/kg; assay type: functional; procedure, shortened: as §2
Mus musculus [32] = experiment: (§7) Antitumor activity in CF1 mice bearing Ehrlich ascites carcinoma measured as percent ascrit packed cell volume at 3 mg/kg; assay type: functional; procedure, shortened: as §3
Mus musculus [33] = experiment: Antitumor activity in CF1 mice bearing Ehrlich ascites carcinoma measured as survivors on day 9 at 5 mg/kg; 5/5; assay type: functional
Mus musculus [34] = experiment: Average days survived for treated / average days survived for control at 1 (mg/kg); 10/9.2; assay type: functional
Mus musculus [35] = experiment: Antitumor activity in CF1 mice bearing Ehrlich ascites carcinoma measured as survivors on day 9 at 8 mg/kg; 5/6; assay type: functional
Mus musculus [36] = experiment: Antitumor activity in CF1 mice bearing Ehrlich ascites carcinoma measured as survivors on day 9 at 3 mg/kg; 6/6; assay type: functional
Mus musculus [37] = experiment: Antitumor activity in CF1 mice bearing Ehrlich ascites carcinoma measured as percentage inhibition at 3 mg/kg; IA=inactive; assay type: functional, organism-based; design: dose 3 mg/kg; procedure, shortened: as §6
Mus musculus [38] = experiment: Antitumor activity in CF1 mice bearing Ehrlich ascites carcinoma measured as percentage inhibition at 8 mg/kg; assay type: functional; procedure, shortened: as §1
Mus musculus [39] = experiment: Antitumor activity in 6 CF1 mice bearing Ehrlich ascites carcinoma measured as survivors on day 9 at 3 mg/kg; 6/6; assay type: functional
Mus musculus [40] = experiment: Antitumor activity in 6 CF1 mice bearing Ehrlich ascites carcinoma measured as survivors on day 9 at 5 mg/kg; 6/6; assay type: functional
Mus musculus [41] = experiment: Antitumor activity in CF1 mice bearing Ehrlich ascites carcinoma measured as percentage inhibition at 3 mg/kg; assay type: functional; procedure, shortened: as §1
Mus musculus [42] = experiment: as §7; assay type: functional; procedure, shortened: as §2; remark: listed apart in the source

NC1=C(Cl)C(=O)c2[nH]ncc2C1=O
inhibition (Mus musculus [1]): inactive
Survivors (Mus musculus [2]): 6
ascites volume (Mus musculus [3]): 3 ml mouse-1
inhibition (Mus musculus [4]): inactive
inhibition (Mus musculus [5]): inactive
packed cell volume (Mus musculus [6]): 37.6%
ascites volume (Mus musculus [7]): 2.7 ml mouse-1
Survivors (Mus musculus [8]): 6
packed cell volume (Mus musculus [9]): 29.1%
ascites volume (Mus musculus [10]): 2.1 ml mouse-1
packed cell volume (Mus musculus [11]): 32.3%
Survivors (Mus musculus [12]): 5

Cn1ncc2c1C(=O)C(Cl)=C(N1CC1)C2=O
inhibition in vivo at 5 mg/kg (Mus musculus [13]): 5.8%
Survivors (Mus musculus [14]): 6
Average survival (days) (Mus musculus [15]): 8.8
Survivors (Mus musculus [16]): 6
T/C (Mus musculus [17]): 70%
packed cell volume (Mus musculus [6]): 35.2%
Survivors (Mus musculus [18]): 5
T/C (Mus musculus [19]): 52%
Average survival (days) (Mus musculus [20]): 4.8
packed cell volume (Mus musculus [21]): 37.3%
inhibition (Mus musculus [22]): inactive
Average survival (days) (Mus musculus [23]): 9.6
ascites volume (Mus musculus [24]): 3.4 ml mouse-1
inhibition (Mus musculus [25]): inactive
ascites volume (Mus musculus [7]): 2.5 ml mouse-1
T/C (Mus musculus [26]): 96%
T/C (Mus musculus [27]): 107%
Average survival (days) (Mus musculus [28]): 3
Average survival (days) (Mus musculus [29]): 6.4
ascites volume (Mus musculus [10]): 2 ml mouse-1
T/C (Mus musculus [30]): 33%
packed cell volume (Mus musculus [11]): 41.4%

CC(=O)NC1=C(N2CC2)C(=O)c2c(cnn2C)C1=O
inhibition in vivo at 5 mg/kg (Mus musculus [13]): 78.3%
ascites volume (Mus musculus [3]): 1.2 ml mouse-1
ascites volume (Mus musculus [31]): 3.2 ml mouse-1
packed cell volume (Mus musculus [32]): 41.4%
Survivors (Mus musculus [33]): 5
Average survival (days) (Mus musculus [34]): 10
Survivors (Mus musculus [35]): 5
Survivors (Mus musculus [36]): 6
inhibition (Mus musculus [37]): inactive
inhibition in vivo at 8 mg/kg (Mus musculus [38]): 25.8%
ascites volume (Mus musculus [7]): 0.9 ml mouse-1
T/C (Mus musculus [27]): 109%
packed cell volume (Mus musculus [9]): 38.6%
packed cell volume (Mus musculus [11]): 37.4%

Cn1ncc2c1C(=O)C(Cl)=C(N)C2=O
inhibition in vivo at 5 mg/kg (Mus musculus [13]): 8.4%
Survivors (Mus musculus [2]): 6
Survivors (Mus musculus [39]): 6
ascites volume (Mus musculus [3]): 1.9 ml mouse-1
inhibition (Mus musculus [4]): inactive
ascites volume (Mus musculus [31]): 2 ml mouse-1
Survivors (Mus musculus [40]): 6
inhibition in vivo at 3 mg/kg (Mus musculus [41]): 25.3%
ascites volume (Mus musculus [7]): 1 ml mouse-1
packed cell volume (Mus musculus [9]): 33.9%
packed cell volume (Mus musculus [42]): 44%
packed cell volume (Mus musculus [11]): 35.4%
